# Test results as given in PubChem BioAssay AID720702 (The Scripps Research Institute Molecular Screening Center, 2013).
# Screen size: about 370,000 compounds; about 1,200 (0.32%) were called active. The list comes from a sample in which actives are over-represented; it also holds similar structures and randomly drawn compounds. A number with no mark means an inactive call.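 How the source made its calls: active means inhibition above the mean of all tested compounds plus 3 SD, set per campaign (cut at about 25% in these data); inactive means the rest.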
# Biological target: Tyrosyl-DNA phosphodiesterase 2 (Homo sapiens) (UniProt O95551)
# Assay: human TDP2 enzyme inhibitors, primary screen, biochemical, epi absorbance, recombinant enzyme (AID 720702);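 further: 0% = DMSO with enzyme and 100% = buffer with substrate but no TDP2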
# Conditions: recombinant TDP2, T5PNP hydrolysis, p-nitrophenol absorbance 415 nm; at 12.8 µM; stronger effect = higher value
# Procedure, shortened: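 Test system: Human TDP2 enzyme | Reagent: 5 mM T5PNP | Compound dosing: 12.8 µM single point, 1% DMSO | Incubation: Enzyme reaction with compound for 2 h at 37 °C | Technique: p-Nitrophenol epi absorbance | Read-out: % inhibition relative to enzyme-containing and enzyme-free wells | Benchmarks: High control without enzyme, low control DMSO plus TDP2 | Replicates: Singlicate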
# Sequence of Tyrosyl-DNA phosphodiesterase 2 (Homo sapiens) (O95551 whole entry, looked up): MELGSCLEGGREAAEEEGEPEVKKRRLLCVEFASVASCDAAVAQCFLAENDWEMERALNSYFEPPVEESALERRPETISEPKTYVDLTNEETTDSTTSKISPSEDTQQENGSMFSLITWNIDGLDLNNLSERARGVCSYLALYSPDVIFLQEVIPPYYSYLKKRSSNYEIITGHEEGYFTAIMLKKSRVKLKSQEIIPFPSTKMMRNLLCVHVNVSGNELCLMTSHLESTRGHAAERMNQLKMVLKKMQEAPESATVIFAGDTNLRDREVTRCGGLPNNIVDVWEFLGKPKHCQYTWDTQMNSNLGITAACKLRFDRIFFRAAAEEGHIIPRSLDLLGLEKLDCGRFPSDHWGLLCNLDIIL
row,SMILES,inhibition
1,O=C(NC1CCCC1)C1CSCCS(=O)(=O)N1Cc1ccccc1 (stereo not given),7.85%
2,CCOC(=O)c1ccc(NC(=O)C2CC(=O)Nc3nc4ccccc4n32)cc1 (stereo not given),-14.1%
3,O=C(NCc1ccccc1Cl)C(=O)NCC1CCCN1S(=O)(=O)c1cccs1 (stereo not given),25.5% (active)
4,O=C(NC1CCCCC1)N1CCc2[nH]c3ccccc3c2C1,56.5% (active)
5,C=CCN1C(=O)[C@@H](CC(=O)NCCCCc2ccccc2)[C@]2(C(=O)OCC)CCCCC/C=C/12,3.84%
6,Cc1coc2c(O)cc3c(c12)OC1(N2CCCCC2)C(=O)NCCCC31 (stereo not given),24.4%
7,CCCCCCCCCCCCCCCC(=O)OC/C=C(C)/C=C/C=C(C)/C=C/C1=C(C)CCCC1(C)C,2.56%
8,COC1=C(N2CCOCC2)C(=O)c2ccccc2C1=O,36.8% (active)
9,N#Cc1c(N2CCCCC2)nc(N)c2c(N)nc(SCC(=O)O)cc12,7.63%
10,COC(=O)c1cc(S(=O)(=O)N2CCN(C(=O)C3CCCO3)CC2)cn1C (stereo not given),-2.33%
11,O=C(NCCCc1ccccc1)[C@H](Cc1ccccc1)NC1(C(=O)NCCc2c[nH]c3ccccc23)CCC1,2.05%
12,COC1=C[C@H](C(=O)NCCNC(C)=O)[C@H](C)[C@@H](c2ccccc2)CC1=O,6.52%
13,C=C(C)C#CC(Cc1ccccc1)N(CC1CC1)/C(N)=N/C(=O)OCc1ccccc1 (stereo not given),4.08%
14,Cc1ccc(OCCCCc2c(C)n[nH]c2C)cc1,25.9% (active)
15,CC[C@@H](CCC(=O)N(c1ccccc1)c1ccccc1)C1CC1,-0.32%
16,CS(=O)(=O)N1CCCC(C(=O)N2CCOCC2)C1 (stereo not given),7.83%
17,CCOC(=O)C1=C(C(=O)OCC)C2N(Cc3ccc(C#N)cc3)c3ccccc3[C@@]23C[C@@H](C(=O)OC)N(S(=O)(=O)c2ccc(F)cc2)C3=N1 (stereo not given in full),3.59%
18,COc1ccc(N(CC(=O)Nc2cc(OC)cc(OC)c2)S(=O)(=O)c2c(C)n[nH]c2C)cc1,10.8%
19,CCc1cc(=O)oc2cc(OCC(=O)N3CCCc4ccccc43)ccc12,6.19%
20,COCCNc1nnc(SCC(=O)NNC(=O)c2ccco2)s1,5.04%
21,CCn1c(SCC(C)=O)nc2sc3c(c2c1=O)CCCC3,-7.52%
22,O=C1CC[C@@]23CCCN2C(=O)CCC[C@H]3[C@H]1Cc1ccccc1,-5.11%
23,COc1cc(NC(=S)NNC(=O)CC(C)C)c(OC)cc1Cl,8.52%
24,Nn1cnnc1N/N=C/c1cc([N+](=O)[O-])c(Cl)cc1Cl,39.5% (active)
25,COC(=O)[C@]12C[C@H](CC(=O)N3CCOCC3)C(=O)N(Cc3ccc(Cl)cc3Cl)C1=C[C@H](C(C)C)O[C@@H]2C1CC1,-1.98%
